Measured values taken from ChEMBL document CHEMBL5647697, “Akt inhibition synergizes with polycomb repressive complex 2 inhibition in the treatment of multiple myeloma” (2019).
Calls of active or inactive are those of the source. The rule behind the calls is not given here.

Key:
NCI-H929 [1] = assay: Upregulation of BIM mRNA expression in human NCI-H929 cells at 1 micromol/L after 24 hrs by qRT-PCR analysis; format: functional, cell-based; settings: dose 1.0 µmol/L
Summary of the method: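 Cells were exposed to 1 μmol/L TAS-117 for 24 h. mRNA of FOXO3, FOXO4, BIM and CDKN1B was measured by qRT-PCR in H929 cells. Fold change is relative to the untreated control after normalization to GAPDH. Data are SD of triplicates.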

NCI-H929 [2] = assay: Synergistic activity against human NCI-H929 cells assessed as combination index […] in presence of 2.5 uM UNC1999 […] at 0.125 uM incubated for 48 hrs by […]; format: functional
Summary of the method: (§1)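 Cells were exposed to the EZH2/EZH1 inhibitor (UNC1999 or GSK126) for 72 h in total, with the Akt inhibitor added for the last 48 h. Viability was read by MTS assay relative to untreated control cells, in triplicate. The combination index for each dose pair came from isobologram analysis.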

OPM-2/BTZ [3] = assay: Downregulation of E2F1 protein expression in human OPM-2/BTZ cells incubated at 0.3 to 3 micromol/L for 48 hrs by Western blot analysis; format: functional, cell-based; settings: dose 0.3-3 µmol/L
MM1.S [4] = assay: Downregulation of EZH2 mRNA expression in human MM1.S cells in presence of 5 micromol/L UNC1999 for 72 hrs followed by compound addition at 2 micromol/L incubated for 24 hrs by qRT-PCR analysis; settings: dose 2.0 µmol/L
MM1.S [5] = assay: Cytotoxicity against human MM1.S cells transduced with EZH1 assessed as enhanced sensitivity at 0.156 to 2.5 micromol/L 48 hrs by MTS assay; format: functional, cell-based; settings: dose 0.156-2.5 µmol/L
Summary of the method: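 MM.1S or H929 cells transduced with lentiviral shRNA against EZH1 or against luciferase (shLuc control), then given TAS-117 at the indicated doses for 48 h. Viability by MTS relative to untreated control; mean ± SD of triplicates; compared with shLuc.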

OPM-2 [6] = assay: Synergistic activity against human OPM-2 cells assessed as combination index preincubated in presence of 2.5 uM UNC1999 for 72 hrs followed by compound addition at 1.25 uM incubated for 48 hrs by MTT assay; format: functional
OPM-2/BTZ [7] = assay: Synergistic activity against human OPM-2/BTZ cells assessed as combination index preincubated in presence of 2.5 uM GSK126 for 72 hrs followed by compound addition at 1 uM incubated for 48 hrs by MTT assay; format: functional
OPM-2 [8] = assay: Synergistic activity against human OPM-2 cells assessed as combination index preincubated in presence of 2.5 uM UNC1999 for 72 hrs followed by compound addition at 2.5 uM incubated for 48 hrs by MTT assay; format: functional
MM1.S [9] = assay: Induction of apoptosis in human MM1.S cells assessed as late apoptotic cells at 2 micromol/L incubated for 12 hrs by annexin V/PI staining based flow cytometry (reference value: 3.6%); format: functional; settings: dose 2 µmol/L, at 2 µM
OPM-2 [10] = assay: Synergistic activity against human OPM-2 cells assessed as combination index preincubated in presence of 5 uM UNC1999 for 72 hrs followed by compound addition at 2.5 uM incubated for 48 hrs by MTS assay
MM1.S [11] = assay: Synergistic activity against human MM.1S cells assessed as combination index […] in presence of 1.25 uM UNC1999 […] at 0.5 uM incubated for 48 hrs by […] assay; format: functional; summary of the method: as §1
NCI-H929 [12] = assay: Downregulation of EZH2 protein expression in human NCI-H929 cells at 0.3 to 5 micromol/L for 6 to 48 hrs by Western blot analysis; format: functional, cell-based; settings: dose 0.3-5 µmol/L, time 6-48 hrs
Summary of the method: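 MM.1S and H929 cells exposed to TAS-117 at the indicated doses for 48 h, or to 5 μmol/L for the indicated times. Immunoblot with GAPDH, Akt and H3 as loading controls; EZH2 quantified relative to GAPDH.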

MM1.S [13] = assay: Upregulation of H3K27me3 protein expression in human MM1.S cells at 0.3 to 5 micromol/L for 6 to 48 hrs by Western blot analysis; format: functional, cell-based; settings: dose 0.3-5 µmol/L, time 6-48 hrs
Summary of the method: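 H3K27me3 was detected by immunoblot in MM.1S and H929 cells. Cells were given graded TAS-117 for 48 h, or 5 μmol/L for the indicated times. Signal is quantified relative to the H3 loading control.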

OPM-2/BTZ [14] = assay: Synergistic activity against human OPM-2/BTZ cells assessed as combination index preincubated in presence of 5 uM GSK126 for 72 hrs followed by compound addition at 2 uM incubated for 48 hrs by MTT assay; format: functional
MM1.S [15] = assay: Synergistic activity against human MM.1S cells assessed as combination index preincubated in presence of 1.25 uM GSK126 […] at 0.25 uM incubated for 48 hrs by […]; format: functional; summary of the method: as §1
MM1.S [16] = assay: Synergistic activity against human MM.1S cells assessed as combination index […] at 0.5 uM incubated for 48 hrs by […]; format: functional; summary of the method: as §1
NCI-H929 [17] = assay: Synergistic activity against human NCI-H929 cells assessed as combination index preincubated in presence of 2.5 uM UNC1999 […] at 0.5 uM incubated for 48 hrs by […]; format: functional; summary of the method: as §1
NCI-H929 [18] = assay: (§2) Synergistic activity against human NCI-H929 cells assessed as combination index […] at 0.5 uM incubated for 48 hrs by […]; format: functional; summary of the method: as §1
MM1.S [19] = assay: Synergistic activity against human MM.1S cells assessed as combination index […] at 0.5 uM incubated for 48 hrs by MTT assay; format: functional; summary of the method: as §1
OPM-2/BTZ [20] = assay: Cytotoxicity against human OPM-2/BTZ cells assessed as reduction in cell viability at 0.3125 to 10 micromol/L after 48 hrs by MTS assay; format: functional, cell-based; settings: dose 0.3125-10 µmol/L
Summary of the method: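 Seven myeloma lines (MM.1S, H929, OPM2/BTZ among them) exposed to TAS-117 at increasing concentrations up to 10 μmol/L for 48 h. Viability read by MTS against an untreated control; mean ± SD of triplicates.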

NCI-H929 [21] = assay: Downregulation of E2F1 protein expression in human NCI-H929 cells incubated at 0.3 to 3 micromol/L for 48 hrs by Western blot analysis; format: functional, cell-based; settings: dose 0.3-3 µmol/L
Summary of the method: (§3)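 MM.1S and H929 cells given TAS-117 at the indicated doses for 48 h. Protein levels assessed by immunoblot.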

NCI-H929 [22] = assay: Downregulation of phospho-Rb protein expression in human NCI-H929 cells incubated at 0.3 to 3 micromol/L for 48 hrs by Western blot analysis; format: functional, cell-based; settings: dose 0.3-3 µmol/L; summary of the method: as §3
MM1.S [23] = assay: Downregulation of EZH2 mRNA expression in human MM1.S cells at 0.3 to 3 micromol/L after 24 hrs by qRT-PCR analysis; format: functional, cell-based; settings: dose 0.3-3 µmol/L
Summary of the method: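 MM.1S and H929 cells given TAS-117 at the indicated doses for 24 h. mRNA measured by RT-qPCR, fold change after normalization to GAPDH; SD of triplicates; significance versus untreated control.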

MM1.S [24] = assay: Induction of apoptosis in human MM1.S cells assessed as live cells at 2 micromol/L incubated for 12 hrs by annexin V/PI staining based flow cytometry (reference value: 88.2%); format: functional; settings: dose 2 µmol/L, at 2 µM
NCI-H929 [25] = assay: as §2; format: functional; summary of the method: as §1; remark: listed apart in the source
NCI-H929 [26] = assay: Synergistic activity against human NCI-H929 cells assessed as combination index preincubated in presence of 2.5 uM GSK126 […] at 0.125 uM incubated for 48 hrs by […]; format: functional; summary of the method: as §1

With `C[C@]1(O)C[C@@](N)(c2ccc(-c3nc4n(c3-c3ccccc3)COc3ccncc3-4)cc2)C1` [PIFUSERTIB] the Activity (NCI-H929 [1]) was “Active”, the CI (NCI-H929 [2]) was 0.783 and the Activity (OPM-2/BTZ [3]) was “Active”. The Activity (MM1.S [4]) was “Active”, the Activity (MM1.S [5]) was “Active” and the CI (OPM-2 [6]) was 2.53. For the same compound, the CI (OPM-2/BTZ [7]) was 0.359, the CI (OPM-2 [8]) was 2.79 and the Activity (MM1.S [9]) was 4.57%. For the same compound, the CI (OPM-2 [10]) was 5.53, the CI (MM1.S [11]) was 0.357 and the Activity (NCI-H929 [12]) was “Active”. For the same compound, the Activity (MM1.S [13]) was “Active”, the CI (OPM-2/BTZ [14]) was 0.967 and the CI (MM1.S [15]) was 0.954. For the same compound, the CI (MM1.S [16]) was 0.889, the CI (NCI-H929 [17]) was 0.807 and the CI (NCI-H929 [18]) was 4.395. For the same compound, the CI (MM1.S [19]) was 1.03, the Activity (OPM-2/BTZ [20]) was “Active” and the Activity (NCI-H929 [21]) was “Active”. The Activity (NCI-H929 [22]) was “Active”, the Activity (MM1.S [23]) was “Active” and the Activity (MM1.S [24]) was 85.7%. The CI (NCI-H929 [25]) was 1.046 and the CI (NCI-H929 [26]) was 4.094.
